Measurements reported in ChEMBL document CHEMBL3797120, “Identification of 1,2,3-triazole derivatives that protect pancreatic β cells against endoplasmic reticulum stress-mediated dysfunction and death through the inhibition of C/EBP-homologous protein expression” (Bioorg Med Chem, 2016).
The source made the active and inactive calls. The calls are words filed in the database; no cut-off is given here.

Tests used:
Mus musculus [1] = assay: (§1) Antidiabetic activity in streptozotocin-induced diabetic C57BL/6 mouse model assessed as total pancreatic islet area at 20 mg/kg, ip administered for 5 consecutive days with streptozotocin followed by 2 more weeks compound addition without streptozotocin measured post last dose by DAPI staining-based confocal microscopy (reference value: 21.3 +/- 4.4%); assay type: functional
[2] = Inhibition of endoplasmic reticulum stress-mediated upregulation of CHOP protein expression in tunicamycin-treated rat INS-1 cells at 20 uM after 2 to 8 hrs by Western blot method; assay type: functional, cell-based; conditions: INS1
Outline: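 INS-1 cells seeded at 8 × 10⁵ per 60-mm dish and treated with Tm and 20 μM compound or DMSO. Lysates (20 μg protein) were run on 7% SDS-PAGE and blotted with anti-CHOP (1:1000). α-Tubulin served as loading control.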

[3] = Cytoprotective activity against endoplasmic reticulum stress-induced cell death in tunicamycin-treated CHOP knock out C57BL/6 mouse primary pancreatic islet beta cells assessed as DNA fragmentation at 10 uM after 24 hrs by TUNEL assay (reference value: 18.7%); assay type: functional
Outline: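 Primary islet cells isolated from CHOP−/− knockout mice (age-matched males), cultured in CMRL-1066 with 10% FBS, treated with compound (10 μM) plus tunicamycin (1 μg/ml) for 24 h. Cells fixed in 4% paraformaldehyde, permeabilized with 0.1% Triton X-100 in 0.1% sodium citrate, TUNEL stained (1 h, 37°C), co-stained for insulin and DAPI; % TUNEL+ insulin+ cells counted, five wells, islets from 3 mice.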

[4] = Effect on 2.5 mM glucose-stimulated insulin secretion in rat INS-1 cells preincubated for 24 hrs followed by glucose addition and subsequent incubation for 45 mins by ELISA; assay type: ADME, cell-based; conditions: ins1, 0.75 h
Outline: (§2)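 INS-1 cells seeded at 1 × 10⁵/well and treated 24 h with compounds (with or without Tm). They were washed in Krebs-HEPES buffer pH 7.4 with 1% BSA, preincubated 1 h in 2.5 mM glucose, then stimulated 45 min with 2.5 or 20 mM glucose. Secreted insulin was measured by ELISA and normalized to Bradford total protein. The index is 20 mM/2.5 mM secretion from triplicate wells.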

[5] = Effect on growth rate of rat INS-1 cells at 2.5 to 10 uM after 72 hrs by CellTiter-Glo assay relative to control; assay type: cell-based; conditions: ins1, 72 h
Outline: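 INS-1 cells grown with compound alone (no stressor) and viability/growth read by CellTiter-Glo, compared with DMSO-treated cells.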

[6] = biological target: DNA damage-inducible transcript 3 protein (Rattus norvegicus) (UniProt Q62857); assay: Inhibition of endoplasmic reticulum stress-induced CHOP activity in rat INS-1 cells assessed as decrease in sodium palmitate-induced cell death by measuring cell viability at 2.5 to 20 uM after 72 hrs by CellTiter-Glo assay; assay type: cell-based; conditions: INS1
DNA damage-inducible transcript 3 protein (Rattus norvegicus), sequence (Q62857 whole entry, the tested form may be a part): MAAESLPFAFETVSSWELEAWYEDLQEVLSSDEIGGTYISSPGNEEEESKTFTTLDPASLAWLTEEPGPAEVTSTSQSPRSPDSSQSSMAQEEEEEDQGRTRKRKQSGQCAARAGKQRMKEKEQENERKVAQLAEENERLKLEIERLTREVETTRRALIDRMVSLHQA
Outline: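 INS-1 cells switched to DMEM/1% FBS/1% BSA and stressed with sodium palmitate (from 5 mM stock in 5% BSA; final 0.2 mM). Treated 72 h with DMSO or compound. Viability measured by CellTiter-Glo. Means ± SD of quadruplicates.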

INS1 [7] = assay: Cytoprotective activity in endoplasmic reticulum stressed rat INS-1 cells assessed as rescue from tunicamycin-mediated reduction in cell viability at 10 uM after 72 hrs by CellTiter-Glo assay relative to control; assay type: functional
Outline: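 INS-1 cells seeded at 3 × 10³/well and exposed for 72 h to Tm 0.1 μg/ml plus compound. Viability measured as ATP by CellTiter-Glo. Tm alone was set to 0% and DMSO without Tm to 100% rescue. Values are the mean of three experiments. EC50 was derived for survival.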

[8] = biological target: DNA damage-inducible transcript 3 protein (Mus musculus) (UniProt P35639); assay: Inhibition of endoplasmic reticulum stress-induced CHOP activity in mouse BetaTC6 cells assessed as decrease in tunicamycin-induced cell death by measuring cell viability at 2.5 to 20 uM after 72 hrs by CellTiter-Glo assay; assay type: cell-based; conditions: Beta-TC6
DNA damage-inducible transcript 3 protein (Mus musculus), sequence (P35639 whole entry, the tested form may be a part): as the sequence (Q62857 whole entry, the tested form may be a part) above, with A9T, F10L, A70T, S74R, D97E, A111P, A114P, L142Q counted along it
Outline: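 βTC6 mouse insulinoma cells (DMEM, 15% FBS) seeded at 3 × 10³/well and treated 72 h with Tm 0.25 μg/ml plus DMSO or compound. Viability measured by CellTiter-Glo and expressed as fold change versus Tm alone = 1. Means ± SD of triplicates.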

[9] = biological target: DNA damage-inducible transcript 3 protein (Rattus norvegicus) (UniProt Q62857); assay: Inhibition of endoplasmic reticulum stress-induced CHOP activity in rat INS-1 cells assessed as decrease in brefeldin A-induced cell death by measuring cell viability at 5 to 20 uM after 72 hrs by CellTiter-Glo assay; assay type: cell-based; conditions: INS1
Outline: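 INS-1 cells treated 72 h with or without brefeldin A 0.2 μg/ml in the presence of DMSO or compound at indicated concentrations. Viability measured by CellTiter-Glo. Means ± SD of quadruplicates.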

[10] = biological target: DNA damage-inducible transcript 3 protein (Rattus norvegicus) (UniProt Q62857); assay: Inhibition of endoplasmic reticulum stress-induced CHOP activity in rat INS-1 cells assessed as restoration of tunicamycin-mediated reduction of 20 mM glucose-stimulated insulin secretion preincubated for 24 hrs followed by glucose addition and subsequent incubation for 45 mins by ELISA; assay type: cell-based; conditions: INS1; outline: as §2
[11] = Effect on 20 mM glucose-stimulated insulin secretion in rat INS-1 cells preincubated for 24 hrs followed by glucose addition and subsequent incubation for 45 mins by ELISA; assay type: ADME, cell-based; conditions: ins1, 0.75 h; outline: as §2
[12] = Inhibition of endoplasmic reticulum stress-mediated upregulation of CHOP mRNA expression in tunicamycin-treated rat INS-1 cells at 10 uM by qRT-PCR method; assay type: functional, cell-based; conditions: INS1, TDE = time-dependent effect
Outline: (§3)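 INS-1 cells seeded at 4 × 10⁵/well and treated with Tm 0.1 μg/ml plus compound, either for 8 h at indicated concentrations or for indicated times at 10 μM. CHOP mRNA was measured by qRT-PCR with rat primers, normalized to rat cyclophilin A, and reported as fold change.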

Mus musculus [13] = assay: as §1, with “increase in level of insulin-positive beta cells per” for “total”, “islet” for “islet area”, “relative to control” for “(reference value: 21.3 +/- 4.4%)”; assay type: functional, organism-based
[14] = biological target: DNA damage-inducible transcript 3 protein (Mus musculus) (UniProt P35639); assay: Inhibition of endoplasmic reticulum stress-induced CHOP activity in tunicamycin-treated C57BL/6 mouse primary pancreatic islet beta cells assessed as DNA fragmentation at 10 uM after 24 hrs by TUNEL assay (reference value: 40.4%); set-up: scale not given: the % may be the effect or the level left
Outline: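 Primary islet cells from C57BL/6 mice were cultured in CMRL-1066/10% FBS and treated 24 h with Tm 1 μg/ml plus 10 μM compound or DMSO. Cells were fixed in 4% PFA, permeabilized in Triton/citrate, TUNEL-stained (1 h, 37°C), and co-stained for insulin and DAPI. TUNEL+ insulin+ cells were counted as mean ± SD of five wells (~50 islets, 3 mice).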

INS1 [15] = assay: Cytoprotective activity in endoplasmic reticulum stressed rat INS-1 cells assessed as rescue from tunicamycin-mediated reduction in cell survival after 72 hrs by CellTiter-Glo assay; conditions: INS1, 72 h
[16] = Effect on basal CHOP mRNA expression in rat INS-1 cells at 10 uM after 2 to 8 hrs by qRT-PCR method; assay type: ADME, cell-based; conditions: ins1, 10 µM
Outline: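 INS-1 cells seeded at 4 × 10⁵/well and exposed to DMSO or 10 μM compound without Tm for the indicated times. Total RNA (2 μg) was reverse transcribed. CHOP mRNA was measured by qRT-PCR with rat primers, normalized to rat cyclophilin A, and expressed as fold change.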

[17] = biological target: DNA damage-inducible transcript 3 protein (Rattus norvegicus) (UniProt Q62857); assay: Inhibition of endoplasmic reticulum stress-induced CHOP activity in rat INS-1 cells assessed as suppression of tunicamycin-induced caspase-3 cleavage at 20 uM after 2 to 24 hrs by Western blot method; assay type: cell-based; conditions: INS1
Outline: (§4)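 INS-1 cells seeded at 8 × 10⁵ per 60-mm dish and treated with or without compound, with or without Tm, for the indicated times. Lysates (20 μg protein) were run on 7% SDS-PAGE and blotted with anti-caspase-3 and anti-PARP (1:1000) to detect cleavage. α-Tubulin served as loading control.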

[18] = Inhibition of endoplasmic reticulum stress-mediated upregulation of CHOP mRNA expression in tunicamycin-treated rat INS-1 cells after 2 to 8 hrs by qRT-PCR method; assay type: functional, cell-based; conditions: INS1; outline: as §3
[19] = biological target: DNA damage-inducible transcript 3 protein (Rattus norvegicus) (UniProt Q62857); assay: Inhibition of endoplasmic reticulum stress-induced CHOP activity in rat INS-1 cells assessed as suppression of tunicamycin-induced PARP cleavage at 20 uM after 2 to 24 hrs by Western blot method; assay type: cell-based; conditions: INS1; outline: as §4
Mus musculus [20] = assay: Antidiabetic activity in streptozotocin-induced diabetic C57BL/6 mouse model assessed as decrease in blood glucose level at 20 mg/kg, ip administered for 5 consecutive days with streptozotocin followed by 2 more weeks compound addition without streptozotocin measured every 3 day of compound dosing by glucometer relative to control; assay type: functional, organism-based
Outline: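 Ten-week-old male C57BL/6 mice given STZ 50 mg/kg i.p. (in Na-citrate) once daily for 5 days, together with test agent 20 mg/kg i.p. (2 mg/ml in 10% DMSO/saline; n = 7) or vehicle (n = 6). Dosing without STZ then continued for 2 more weeks. Fasting (5 h) tail blood glucose read by glucometer every third day.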

[21] = biological target: DNA damage-inducible transcript 3 protein (Rattus norvegicus) (UniProt Q62857); assay: Inhibition of endoplasmic reticulum stress-induced CHOP activity in tunicamycin-treated rat INS-1 cells assessed as DNA fragmentation at 20 uM after 24 hrs by TUNEL assay (reference value: 15%); assay type: cell-based; set-up: scale not given: the % may be the effect or the level left; conditions: INS1
Outline: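 INS-1 cells seeded at 4 × 10⁴/well and treated 24 h with Tm 0.1 μg/ml plus 20 μM compound. Cells were fixed in 4% PFA, permeabilized, TUNEL-stained 1 h at 37°C, counterstained with DAPI, and imaged by high-content imaging. TUNEL+ percentage is mean ± SD of five images.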

Q: What does the source list for `CCc1ccc(-n2nnc(C(=O)Nc3cccc(F)c3)c2C)cc1`?
A: Activity (Mus musculus [1]): 44.2%; inhibition [2]: Active; Activity [3]: 14.6%; Activity [4]: Non-toxic; Activity [5]: Non-toxic; inhibition [6]: Active; %max (INS1 [7]): 87%; inhibition [8]: Active; inhibition [9]: Active; inhibition [10]: Active; Activity [11]: Non-toxic; inhibition [12]: tde; Activity (Mus musculus [13]): Active; Activity [14]: 9%; EC50 (INS1 [15]): 2800 nM; Activity [16]: Non-toxic; inhibition [17]: Active; inhibition [18]: Dose-dependent effect; inhibition [19]: Active; Activity (Mus musculus [20]): Active; Activity [21]: 1.5%
